The species named for data set [1] is Homo sapiens. In words: Absorption rate constant in human by covariate model. The class given is ADME, organism-based. To be noted: in vivo. A digest of the protocol: (§1)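 HIV-infected patients (ANRS 107) on atazanavir plus ritonavir plus tenofovir plus optimized background. Week-6 predose plasma trough samples; 10-patient substudy also sampled at 1, 2, 3, 5, 8 and 24 h postdose. Plasma held at −20°C, assayed by LC-MS/MS (LOQ 1 ng/ml). Population analysis used a one-compartment model with first-order absorption and elimination, exponential interindividual variability and proportional residual error.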

A short description of data set [2]: AUC in patient with => 40 IU/liter ALAT level by covariate model. Conditions: human, in vivo. The class given is ADME, organism-based. A digest of the protocol:
as §1

Data set [3] is described as follows: Apparent volume of distribution with respect to the bioavailability in human by one-comparment model. To be noted: in vivo, read-out: Vc/F. The class given is ADME, organism-based. A digest of the protocol: as §1
Data set [4] in a line: Binding affinity to human alpha-1-glycoprotein acid. The class given is ADME. A digest of the protocol: (§2)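 In vitro binding: alpha-1 glycoprotein acid or serum albumin solutions in pH 7.4 phosphate-buffered saline with added atazanavir. Bound and unbound drug separated by ultrafiltration of 500-µl samples (30,000 Da cutoff membrane), 2 h at 30°C. Ultrafiltrate drug measured by HPLC-UV at 220 nm (C18 column, liquid-liquid extraction, internal standard). Unbound fraction taken as unbound/total concentration. Binding profiled as bound versus unbound concentration.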

A short description of data set [5]: Apparent volume of distribution with respect to the bioavailability in human by covariate model. The class given is ADME, organism-based. Conditions: in vivo, read-out: Vc/F. A digest of the protocol: as §1
The nature of data set [6]: Half life in patient with => 40 IU/liter ALAT level by one-compartment model. To be noted: human, in vivo. The class given is ADME, organism-based. A digest of the protocol: as §1
Data set [7] in a line: AUC in patient with => 40 IU/liter ALAT level by one-compartment model. The class given is ADME, organism-based. To be noted: human, in vivo. A digest of the protocol: as §1
Data set [8] can be described thus: Apparent oral clearance in human by one-compartment model. The class given is ADME, organism-based. To be noted: in vivo. A digest of the protocol:
as §1

Data set [9] can be described thus: Half life in patient with elevated alpha-1- glycoprotein acid level by covariate model. The class given is ADME, organism-based. To be noted: human, in vivo. A digest of the protocol:
as §1

The nature of data set [10]: AUC in patient with elevated alpha-1- glycoprotein acid level by covariate model. To be noted: human, in vivo. The class given is ADME, organism-based. A digest of the protocol:
as §1

Data set [11] concerns the target Albumin (Homo sapiens, UniProt P02768). In words: Binding affinity to human serum albumin. The class given is ADME. Conditions: isolated protein. A digest of the protocol: as §2
The species entered for data set [12] is Homo sapiens. Briefly: Absorption rate constant in human by one-compartment model. To be noted: in vivo. The class given is ADME, organism-based. A digest of the protocol:
as §1

Data set [13] in a line: Half life in patient with => 40 IU/liter ALAT level by covariate model. The class given is ADME, organism-based. To be noted: human, in vivo. A digest of the protocol:
as §1

A short description of data set [14]: Half life in patient with elevated alpha-1- glycoprotein acid level by one-compartment model. The class given is ADME, organism-based. Conditions: human, in vivo. A digest of the protocol: as §1
The nature of data set [15]: Apparent oral clearance in human by covariate model. The class given is ADME, organism-based. Conditions: in vivo. A digest of the protocol: as §1
Data set [16] is described as follows: AUC in patient with elevated alpha-1- glycoprotein acid level by one-compartment model. Conditions: human, in vivo. The class given is ADME, organism-based. A digest of the protocol:
as §1

Albumin, sequence (P02768 whole entry): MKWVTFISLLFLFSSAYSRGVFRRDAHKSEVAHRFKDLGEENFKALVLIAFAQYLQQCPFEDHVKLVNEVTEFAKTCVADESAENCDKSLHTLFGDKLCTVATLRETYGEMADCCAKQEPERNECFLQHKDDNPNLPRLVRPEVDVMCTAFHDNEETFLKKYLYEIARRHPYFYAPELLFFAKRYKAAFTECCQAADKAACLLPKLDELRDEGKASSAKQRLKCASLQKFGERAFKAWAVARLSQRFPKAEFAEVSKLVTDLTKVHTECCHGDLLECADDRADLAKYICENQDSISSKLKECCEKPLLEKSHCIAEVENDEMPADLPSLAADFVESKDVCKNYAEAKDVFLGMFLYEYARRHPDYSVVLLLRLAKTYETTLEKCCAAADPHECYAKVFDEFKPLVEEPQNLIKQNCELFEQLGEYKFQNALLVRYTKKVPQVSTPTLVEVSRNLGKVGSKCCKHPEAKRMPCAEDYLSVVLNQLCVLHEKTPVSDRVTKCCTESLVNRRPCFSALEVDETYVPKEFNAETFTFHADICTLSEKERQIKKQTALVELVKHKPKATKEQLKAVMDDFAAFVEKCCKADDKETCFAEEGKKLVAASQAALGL

As for `COC(=O)N[C@H](C(=O)N[C@@H](Cc1ccccc1)[C@@H](O)CN(Cc1ccc(-c2ccccn2)cc1)NC(=O)[C@@H](NC(=O)OC)C(C)(C)C)C(C)(C)C` [ATAZANAVIR], the ka came to 0.73 h⁻¹ in [1] and 0.75 h⁻¹ in data set [12]. The AUC in data set [2] was found to be 47400 ng·h/mL; in [7], 47400 ng·h/mL; in data set [10], 49600 ng·h/mL; in data set [16] it was 49600 ng·h/mL. In addition, the Vd/F is 78.2 L in data set [3] and 79.7 L in data set [5]. Moreover, the values for the Activity in [4] and in data set [11] were 31.1% and 21.3%, respectively. The half-life is 7.8 h in [6], 9 h in data set [9], 7.8 h in [13] and 9 h in data set [14]. Moreover, the CL/F in data set [8] is 130 mL/min; in [15], 222 mL/min.

As a reminder, the AUC is concentration integrated over time. Low readings indicate less exposure, high ones more exposure. As a reminder, the half-life is the time needed for the level to fall by half in the phase considered. Lower therefore signals fast loss. As usually defined, the CL/F is clearance divided by bioavailability, as obtained after extravascular dosing.
